Key:
[1] = organism: Rattus norvegicus; experiment: Radioactivity distribution in muscle of tumor-bearing fischer rat after injection of anti-[18F]FMACBC after 5 min; format: ADME, organism-based, Muscle tissue; conditions: in vivo
Outline: (§1)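 Male Fischer 344 rats with intracranial 9L gliosarcoma (4 × 10^4 cells stereotaxically implanted; used 17–19 days after implantation). About 35 μCi tracer in 0.3 mL sterile water was given by tail vein to awake, restrained rats. Rats were killed at 5, 60 or 120 min. Tissues, tumor and contralateral brain were weighed and gamma counted, decay-corrected, and expressed as %ID/g; n = 3–5 per time point.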

[2] = organism: Rattus norvegicus; experiment: Radioactivity distribution in spleen of normal fischer rat after injection of anti-[18F]FMACBC after 30 min.; format: ADME, organism-based; conditions: in vivo, 0.5 h
Outline: (§2)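 Normal male Fischer 344 rats (200–250 g) were anesthetised with ketamine:xylazine i.m. and given about 85 μCi tracer in 0.3 mL sterile water via a tail vein catheter. Groups of four were killed at 5, 30, 60 and 120 min. Selected tissues were weighed and gamma counted with dose standards, decay-corrected, and expressed as mean %ID/g.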

[3] = organism: Rattus norvegicus; experiment: Radioactivity distribution in spleen of normal fischer rat after injection of anti-[18F]FMACBC after 60 min.; format: ADME, organism-based; conditions: in vivo, 1 h; outline: as §2
[4] = organism: Rattus norvegicus; experiment: Radioactivity distribution in pancreas of normal fischer rat after injection of syn-[18F]-FMACBC after 120 min.; format: ADME, organism-based; conditions: in vivo, 2 h; outline: as §2
[5] = organism: Rattus norvegicus; experiment: Radioactivity distribution in muscle of normal fischer rat after injection of anti-[18F]FMACBC after 60 min.; format: ADME, organism-based, Muscle tissue; conditions: in vivo, 1 h; outline: as §2
[6] = organism: Rattus norvegicus; experiment: Radioactivity distribution in pancreas of normal fischer rat after injection of anti-[18F]FMACBC after 60 min.; format: ADME, organism-based; conditions: in vivo, 1 h; outline: as §2
[7] = organism: Rattus norvegicus; experiment: Radioactivity distribution in heart of tumor-bearing fischer rat after injection of anti-[18F]FMACBC after 5 min; format: ADME, organism-based; conditions: in vivo
Outline: (§3)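 Male Fischer 344 rats carrying intracranial rat 9L gliosarcoma, made by stereotaxic injection of 4 × 10^4 cells 17–19 days before. Awake restrained rats received ~35 μCi of 18F tracer in 0.3 mL sterile water IV by tail vein and were killed at 5, 60 or 120 min, n = 3–5. Tissues were weighed, gamma-counted, decay-corrected and expressed as % injected dose per gram.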

[8] = organism: Rattus norvegicus; experiment: Radioactivity distribution in muscle of normal fischer rat after injection of syn-[18F]-FMACBC after 5 min.; format: ADME, organism-based, Muscle tissue; conditions: in vivo; outline: as §2
[9] = organism: Rattus norvegicus; experiment: Radioactivity distribution in blood of normal fischer rat after injection of syn-[18F]-FMACBC after 30 min.; format: ADME, organism-based; conditions: in vivo, 0.5 h
Outline: (§4)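 Male Fischer 344 rats (200–250 g), normal, fed ad libitum, given ~85 μCi of 18F tracer in 0.3 mL sterile water IV through a tail vein catheter. Anesthesia was ketamine:xylazine IM. Groups of four were killed at 5, 30, 60 and 120 min. Tissues were weighed and gamma-counted against dose standards, decay-corrected, and expressed as mean % injected dose per gram.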

[10] = organism: Rattus norvegicus; experiment: Radioactivity distribution in testis of tumor-bearing fischer rat after injection of syn-[18F]-FMACBC after 60 min; format: ADME, organism-based; conditions: in vivo, 1 h; outline: as §1
[11] = organism: Rattus norvegicus; experiment: Radioactivity distribution in tumor of tumor-bearing fischer rat after injection of syn-[18F]-FMACBC after 60 min; format: ADME, organism-based; conditions: in vivo, 1 h; outline: as §1
[12] = organism: Rattus norvegicus; experiment: Radioactivity distribution in bone of tumor-bearing fischer rat after injection of syn-[18F]-FMACBC after 120 min; format: ADME, organism-based, Bone element; conditions: in vivo, 2 h; outline: as §3
[13] = organism: Rattus norvegicus; experiment: Radioactivity distribution in testis of tumor-bearing fischer rat after injection of anti-[18F]FMACBC after 5 min; format: ADME, organism-based; conditions: in vivo; outline: as §1
[14] = organism: Rattus norvegicus; experiment: Radioactivity distribution in heart of tumor-bearing fischer rat after injection of syn-[18F]-FMACBC after 120 min; format: ADME, organism-based; conditions: in vivo, 2 h; outline: as §3
[15] = organism: Rattus norvegicus; experiment: Radioactivity distribution in kidney of tumor-bearing fischer rat after injection of syn-[18F]-FMACBC after 5 min; format: ADME, organism-based; conditions: in vivo; outline: as §3
[16] = organism: Rattus norvegicus; experiment: Radioactivity distribution in liver of normal fischer rat after injection of anti-[18F]FMACBC after 120 min.; format: ADME, organism-based; conditions: in vivo, 2 h; outline: as §4
[17] = organism: Rattus norvegicus; experiment: Radioactivity distribution in kidney of normal fischer rat after injection of syn-[18F]-FMACBC after 5 min.; format: ADME, organism-based; conditions: in vivo; outline: as §4
[18] = organism: Rattus norvegicus; experiment: Radioactivity distribution in heart of tumor-bearing fischer rat after injection of syn-[18F]-FMACBC after 5 min; format: ADME, organism-based; conditions: in vivo; outline: as §3
[19] = organism: Rattus norvegicus; experiment: Radioactivity distribution in heart of normal fischer rat after injection of syn-[18F]-FMACBC after 5 min.; format: ADME, organism-based; conditions: in vivo; outline: as §4
[20] = organism: Rattus norvegicus; experiment: Radioactivity distribution in brain of normal fischer rat after injection of syn-[18F]-FMACBC after 5 min.; format: ADME, organism-based; conditions: in vivo; outline: as §4
[21] = organism: Rattus norvegicus; experiment: Radioactivity distribution in kidney of normal fischer rat after injection of syn-[18F]-FMACBC after 120 min.; format: ADME, organism-based; conditions: in vivo, 2 h; outline: as §4
[22] = organism: Rattus norvegicus; experiment: Radioactivity distribution in brain of tumor-bearing fischer rat after injection of syn-[18F]-FMACBC after 60 min; format: ADME, organism-based; conditions: in vivo, 1 h; outline: as §3
[23] = organism: Rattus norvegicus; experiment: Radioactivity distribution in spleen of normal fischer rat after injection of syn-[18F]-FMACBC after 60 min.; format: ADME, organism-based; conditions: in vivo, 1 h; outline: as §2
[24] = organism: Rattus norvegicus; experiment: Radioactivity distribution in heart of tumor-bearing fischer rat after injection of anti-[18F]FMACBC after 120 min; format: ADME, organism-based; conditions: in vivo, 2 h; outline: as §3
[25] = organism: Rattus norvegicus; experiment: Radioactivity distribution in blood of normal fischer rat after injection of anti-[18F]FMACBC after 60 min.; format: ADME, organism-based; conditions: in vivo, 1 h; outline: as §4
[26] = organism: Rattus norvegicus; experiment: Radioactivity distribution in lungs of normal fischer rat after injection of syn-[18F]-FMACBC after 5 min.; format: ADME, organism-based, Lung; conditions: in vivo; outline: as §2
[27] = organism: Rattus norvegicus; experiment: Radioactivity distribution in brain of normal fischer rat after injection of syn-[18F]-FMACBC after 120 min.; format: ADME, organism-based; conditions: in vivo, 2 h; outline: as §4
[28] = organism: Rattus norvegicus; experiment: Radioactivity distribution in heart of tumor-bearing fischer rat after injection of anti-[18F]FMACBC after 60 min; format: ADME, organism-based; conditions: in vivo, 1 h; outline: as §3
[29] = organism: Rattus norvegicus; experiment: Radioactivity distribution in lung of tumor-bearing fischer rat after injection of syn-[18F]-FMACBC after 120 min; format: ADME, organism-based; conditions: in vivo, 2 h; outline: as §1
[30] = organism: Rattus norvegicus; experiment: Radioactivity distribution in tumor of tumor-bearing fischer rat after injection of syn-[18F]-FMACBC after 5 min; format: ADME, organism-based; conditions: in vivo; outline: as §1
[31] = organism: Rattus norvegicus; experiment: Radioactivity distribution in pancreas of tumor-bearing fischer rat after injection of anti-[18F]FMACBC after 60 min; format: ADME, organism-based; conditions: in vivo, 1 h; outline: as §1
[32] = organism: Rattus norvegicus; experiment: Radioactivity distribution in testis of tumor-bearing fischer rat after injection of anti-[18F]FMACBC after 120 min; format: ADME, organism-based; conditions: in vivo, 2 h; outline: as §1
[33] = organism: Rattus norvegicus; experiment: Radioactivity distribution in lung of normal fischer rat after injection of anti-[18F]FMACBC after 60 min.; format: ADME, organism-based; conditions: in vivo, 1 h; outline: as §2
[34] = organism: Rattus norvegicus; experiment: Radioactivity distribution in liver of normal fischer rat after injection of syn-[18F]-FMACBC after 120 min.; format: ADME, organism-based; conditions: in vivo, 2 h; outline: as §4
[35] = organism: Rattus norvegicus; experiment: Radioactivity distribution in kidney of tumor-bearing fischer rat after injection of anti-[18F]FMACBC after 5 min; format: ADME, organism-based; conditions: in vivo; outline: as §3
[36] = organism: Rattus norvegicus; experiment: Radioactivity distribution in bone of normal fischer rat after injection of anti-[18F]FMACBC after 30 min.; format: ADME, organism-based, Bone element; conditions: in vivo, 0.5 h; outline: as §4
[37] = organism: Rattus norvegicus; experiment: Radioactivity distribution in testis of normal fischer rat after injection of syn-[18F]-FMACBC after 5 min.; format: ADME, organism-based; conditions: in vivo; outline: as §2
[38] = organism: Rattus norvegicus; experiment: Radioactivity distribution in lung of tumor-bearing fischer rat after injection of syn-[18F]-FMACBC after 60 min; format: ADME, organism-based; conditions: in vivo, 1 h; outline: as §1
[39] = organism: Rattus norvegicus; experiment: Radioactivity distribution in brain of tumor-bearing fischer rat after injection of anti-[18F]FMACBC after 5 min; format: ADME, organism-based; conditions: in vivo; outline: as §3
[40] = organism: Rattus norvegicus; experiment: Radioactivity distribution in heart of normal fischer rat after injection of anti-[18F]FMACBC after 30 min.; format: ADME, organism-based; conditions: in vivo, 0.5 h; outline: as §4
[41] = organism: Rattus norvegicus; experiment: Radioactivity distribution in lung of tumor-bearing fischer rat after injection of anti-[18F]FMACBC after 5 min; format: ADME, organism-based; conditions: in vivo; outline: as §1

Question: Which results are given for N[C@]1(C(=O)O)C[C@@H](CF)C1?
Answer: ID/g [1]: 0.57%; ID/g [2]: 0.63%; ID/g [3]: 0.48%; ID/g [4]: 3.88%; ID/g [5]: 0.61%; ID/g [6]: 3.83%; ID/g [7]: 0.58%; ID/g [8]: 0.46%; ID/g [9]: 0.33%; ID/g [10]: 0.22%; ID/g [11]: 1.59%; ID/g [12]: 0.13%; ID/g [13]: 0.23%; ID/g [14]: 0.33%; ID/g [15]: 0.59%; ID/g [16]: 0.48%; ID/g [17]: 0.57%; ID/g [18]: 0.52%; ID/g [19]: 0.63%; ID/g [20]: 0.26%; ID/g [21]: 0.46%; ID/g [22]: 0.23%; ID/g [23]: 0.54%; ID/g [24]: 0.52%; ID/g [25]: 0.33%; ID/g [26]: 0.75%; ID/g [27]: 0.21%; ID/g [28]: 0.63%; ID/g [29]: 0.26%; ID/g [30]: 1.16%; ID/g [31]: 2.48%; ID/g [32]: 0.23%; ID/g [33]: 0.41%; ID/g [34]: 0.52%; ID/g [35]: 0.96%; ID/g [36]: 0.31%; ID/g [37]: 0.32%; ID/g [38]: 0.31%; ID/g [39]: 0.17%; ID/g [40]: 0.68%; ID/g [41]: 0.55%
